Results as given in ChEMBL document CHEMBL4616723, “Discovery of Antibacterials That Inhibit Bacterial RNA Polymerase Interactions with Sigma Factors” (J Med Chem, 2020).
In brackets after ≈: the same amount, converted by molar mass. Activity calls are given as the source filed them. The rule behind the calls is not given here.

Tests used:
[1] = tested on: Klebsiella pneumoniae; assay: Antibacterial activity against Klebsiella pneumoniae ATCC 700603 after 20 hrs by CLSI based-broth microdilution method; assay type: functional; settings: ATCC 700603, 20 h
[2] = tested on: Staphylococcus aureus; assay: Antibacterial activity against Staphylococcus aureus ATCC 25923 after 20 hrs by CLSI based-broth microdilution method; assay type: functional; settings: ATCC 25923, 20 h
[3] = tested on: Enterococcus faecalis; assay: Antibacterial activity against Enterococcus faecalis ATCC 19433 after 20 hrs by CLSI based-broth microdilution method; assay type: functional; settings: ATCC 19433, 20 h
[4] = tested on: Streptococcus pneumoniae; assay: Antibacterial activity against Streptococcus pneumoniae ATCC 49619 after 16 to 20 hrs by CLSI based-broth microdilution method; assay type: functional
[5] = tested on: Streptococcus pyogenes; assay: Antibacterial activity against Streptococcus pyogenes ATCC 19615 after 20 hrs by CLSI based-broth microdilution method; assay type: functional; settings: ATCC 19615, 20 h
[6] = tested on: Streptococcus agalactiae; assay: Antibacterial activity against Streptococcus agalactiae ATCC 12386 after 20 hrs by CLSI based-broth microdilution method; assay type: functional; settings: ATCC 12386, 20 h
[7] = tested on: Acinetobacter baumannii; assay: Antibacterial activity against Acinetobacter baumannii ATCC 19606 after 20 hrs by CLSI based-broth microdilution method; assay type: functional; settings: ATCC 19606 = CIP 70.34 = JCM 6841, 20 h
[8] = Therapeutic index, ratio of CC50 for human A549 cells to MIC for Streptococcus pneumoniae ATCC 49619; assay type: toxicity; settings: read-out: TI
[9] = tested on: Staphylococcus epidermidis; assay: Antibacterial activity against Staphylococcus epidermidis ATCC 12228 after 20 hrs by CLSI based-broth microdilution method; assay type: functional; settings: ATCC 12228, 20 h
[10] = Apparent permeability across apical to basolateral membrane in human Caco2 cells at 10 ug/ml by LC-MS/MS analysis; assay type: ADME, cell-based; settings: Caco-2
Method in brief: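 Caco-2 monolayers grown 21–28 days on Transwell polycarbonate membranes, TEER ≥165 Ω cm2; preincubated 20 min at 37 °C in transport buffer; apical-to-basolateral transport only, pH 7.4 on both sides; receiver sampled over time under sink conditions; concentrations measured by LC–MS/MS.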

[11] = Haemolytic activity in human erythrocytes at 0.1 to 10 ug/ml relative to control; assay type: ADME, cell-based, Erythrocyte; settings: read-out: Activity
Method in brief: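 Human erythrocytes washed in 150 mM NaCl, resuspended in PBS pH 7.4 (2% blood); compound at final 0.1, 1 and 10 μg/mL (0.5% DMSO) for 45 min at 37 °C, n = 6; spun at 500g, 4 °C; supernatant absorbance read at 540 nm; 1% Triton X-100 as positive and PBS as negative control; % lysis calculated.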

[12] = tested on: Staphylococcus aureus; assay: Effect on total RNA level in Staphylococcus aureus ATCC 29213 at 1/4 to 1/8 times MIC by fluorimetric method; assay type: functional
[13] = tested on: Pseudomonas aeruginosa; assay: Antibacterial activity against Pseudomonas aeruginosa ATCC 27853 after 20 hrs by CLSI based-broth microdilution method; assay type: functional; settings: ATCC 27853, 20 h
[14] = tested on: A549; assay: Cytotoxicity against human A549 cells after 48 to 72 hrs by MTT assay; assay type: cell-based
[15] = tested on: Staphylococcus aureus; assay: Antibacterial activity against Staphylococcus aureus ATCC 29213 after 20 hrs by CLSI based-broth microdilution method; assay type: functional; settings: ATCC 29213, 20 h
[16] = tested on: HepG2; assay: Cytotoxicity against human HepG2 cells after 48 to 72 hrs by MTT assay; assay type: cell-based
[17] = Therapeutic index, ratio of CC50 for human HepG2 cells to MIC for Streptococcus pneumoniae ATCC 49619; assay type: toxicity; settings: read-out: TI
[18] = tested on: Staphylococcus saprophyticus; assay: Antibacterial activity against Staphylococcus saprophyticus ATCC 15305 after 20 hrs by CLSI based-broth microdilution method; assay type: functional; settings: subsp. saprophyticus ATCC 15305, 20 h
[19] = tested on: Escherichia coli; assay: Antibacterial activity against Escherichia coli ATCC 25922 after 20 hrs by CLSI based-broth microdilution method; assay type: functional; settings: ATCC 25922, 20 h
[20] = tested on: Enterobacter cloacae; assay: Antibacterial activity against Enterobacter cloacae ATCC 13047 after 20 hrs by CLSI based-broth microdilution method; assay type: functional; settings: subsp. cloacae ATCC 13047, 20 h
[21] = Inhibition of Escherichia coli RNAP/sigma-70 protein-protein interaction assessed as reduction in RNA synthesis preincubated for 10 mins followed by sigma-70/DNA template/AGU/ApU/alpha [32P]GTP addition and measured after 10 mins by phosphorimaging analysis
[22] = tested on: Streptococcus pneumoniae; assay: Bactericidal activity against Streptococcus pneumoniae ATCC 49619 at 4 to 16 times MIC measured over 6 hrs by time kill assay; assay type: functional, organism-based
[23] = tested on: Bacillus subtilis; assay: Inhibition of RNAP subunit beta' interaction with sigma factor A assessed as diffusion of RNAP into cytosolic region at 1 to 2 times MIC incubated for 15 mins by confocal microscopy
[24] = tested on: Streptococcus pneumoniae; assay: Bacteriostatic activity against Streptococcus pneumoniae ATCC 49619 assessed as decrease in bacterial growth at 4 to 16 times MIC measured over 6 hrs by time kill assay relative to control; assay type: functional
[25] = tested on: Streptococcus pneumoniae; assay: Bacteriostatic activity against Streptococcus pneumoniae ATCC 49619 at 1 times MIC measured over 6 hrs by time kill assay; assay type: functional, organism-based
[26] = tested on: Staphylococcus aureus; assay: Bactericidal activity against Staphylococcus aureus ATCC 25923 assessed as decrease in CFU count at 16 times MIC measured over 6 hrs by time kill assay; assay type: functional, organism-based
[27] = tested on: Staphylococcus aureus; assay: Effect on total protein level in Staphylococcus aureus ATCC 29213 at 1/4 to 1/8 times MIC; assay type: functional, organism-based
[28] = tested on: Streptococcus pneumoniae; assay: Antibacterial activity against Streptococcus pneumoniae ATCC 49619 assessed as reduction in bacterial ATP production at 0.25 to 16 times MIC measured up to 6 hrs by BacTiter-Glo assay; assay type: functional, organism-based
Method in brief: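 Log-phase S. pneumoniae, about 1.5 × 10^6 CFU/mL in BHI containing compound at several concentrations, untreated control included; grown at 37 °C, 200 rpm, 5% CO2; samples taken at 0, 2, 4 and 6 h; ATP measured by BacTiter-Glo luminescence; triplicate.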

[29] = tested on: Staphylococcus aureus; assay: Bacteriostatic activity against Staphylococcus aureus ATCC 25923 at 16 times MIC measured over 6 hrs by time kill assay; assay type: functional, organism-based
[30] = tested on: Streptococcus pneumoniae; assay: Antibacterial activity against Streptococcus pneumoniae ATCC 49619 assessed as reduction in pneumolysin release at 0.25 to 0.5 times MIC incubated for 16 to 20 hrs by Western blot analysis; assay type: functional, organism-based
Method in brief: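 Overnight static culture in brain–heart infusion broth, with or without serially diluted compound; rifampicin and ceftriaxone controls at twofold dilutions from 2 to 0.002 μg/mL; untreated control. […] Western blot probed with rabbit polyclonal anti-pneumolysin (1:1000) and HRP anti-rabbit secondary, ECL chemiluminescence; band intensity normalized to untreated control.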

[31] = tested on: Streptococcus agalactiae; assay: Bacteriostatic activity against Streptococcus agalactiae ATCC 12386 at 16 times MIC measured over 6 hrs by time kill assay; assay type: functional, organism-based
[32] = tested on: Staphylococcus aureus; assay: Effect on total DNA level in Staphylococcus aureus ATCC 29213 at 1/4 to 1/8 times MIC by fluorimetric method; assay type: functional, organism-based
[33] = tested on: Bacillus subtilis; assay: Inhibition of RNAP subunit beta' interaction with sigma factor A assessed as RNAP delocalization from nucleoid at 0.5 times MIC incubated for 15 mins by confocal microscopy
[34] = tested on: Streptococcus agalactiae; assay: Bactericidal activity against Streptococcus agalactiae ATCC 12386 assessed as decrease in CFU count at 16 times MIC measured over 6 hrs by time kill assay; assay type: functional, organism-based

SMILES	MIC [1]	MIC [2]	MIC [3]	MIC [5]	MIC [6]	MIC [7]	selectivity ratio [8]	MIC [9]	MIC [13]	CC50 [14]	MIC [15]	CC50 [16]	selectivity ratio [17]	MIC [18]	MIC [19]	MIC [20]	IC50 [21]	further results
O=C(O)c1ccccc1C(=O)c1ccc(Sc2ccc(Cl)c(Cl)c2)c([N+](=O)[O-])c1	> 256 µg/mL	16 µg/mL (≈ 35.7 µM)	32 µg/mL (≈ 71.4 µM)	16 µg/mL (≈ 35.7 µM)	16 µg/mL (≈ 35.7 µM)	> 256 µg/mL	9	16 µg/mL (≈ 35.7 µM)	> 256 µg/mL	76.7 µM	16 µg/mL (≈ 35.7 µM)	63.8 µM	7	32 µg/mL (≈ 71.4 µM)	> 256 µg/mL	> 256 µg/mL	20.4 µM	MIC [4]: 8 µg/mL (≈ 17.8 µM); Papp A→B at 10 ug/ml [10]: 35 ×10⁻⁶ cm/s; hemolysis [11]: < 10%; MIC [12]: > 256 µg/mL
O=C(O)c1ccc(Cl)cc1NCc1ccc(Sc2ccc(Cl)c(Cl)c2)c([N+](=O)[O-])c1	> 256 µg/mL	4 µg/mL (≈ 8.27 µM)	4 µg/mL (≈ 8.27 µM)	1 µg/mL (≈ 2.07 µM)	2 µg/mL (≈ 4.13 µM)	> 256 µg/mL	37	2 µg/mL (≈ 4.13 µM)	> 256 µg/mL	75.7 µM	4 µg/mL (≈ 8.27 µM)	74.4 µM	36	2 µg/mL (≈ 4.13 µM)	> 256 µg/mL	> 256 µg/mL	6.8 µM	Activity [22]: inactive; inhibition [23]: Active; log(activity) [24]: 2; Activity [25]: Active; Activity [26]: inactive; Activity [27]: Active; Activity [28]: Active; Activity [12]: Active; Activity [29]: Active; Activity [30]: Active; Activity [31]: Active; Activity [32]: inactive; inhibition [33]: Active; Activity [34]: inactive
